TRPC6 inhibitor: mouse TRPC6 channel inhibition | Q61143 | B-score at 10 µM | HEK293-TRPC6, membrane potential dye, ACh-evoked depolarization; active compounds read low | AID 2553 | 310,000 tested, 1.1% active;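 active means B-score under library mean minus 3 SD, initial fluorescence not abnormally high, positive integrated signal ratio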;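 further: B-score derived from integrated fluorescence ratio over the kinetic read; more negative B-score means stronger inhibition of depolarization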
TRPC6 act: mouse TRPC6 channel activation. 310,000 tested, 0.13% active. B-score at 10 µM. HEK293-TRPC6 membrane potential dye fluorescence; active compounds read high. Q61143. AID 2550;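 active means B-score of the integrated fluorescence ratio above library mean plus 3 SD, and starting fluorescence ratio within library mean plus 5 SD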;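 further: higher score means more depolarization so channel activation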
TRPC4 inh: blocks the mouse TRPC4 cation channel | Q9QUQ5 | AID 2247 | B-score at 10 µM | HEK293 TRPC4beta/mu-opioid, DAMGO-evoked Fluo4 calcium flux; active compounds read low | 300,000 tested, 0.39% active;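 active means B-score over 3 SD under the library average, no early fluorescence shift, positive overall ratio signal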
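Test system – stable TRPC4beta/mu-opioid receptor HEK293 cells · Probe or stimulus – DAMGO, a submaximal dose followed by a maximal one · Dosing – one concentration per compound · Signal – Fluo4 calcium fluorescence by kinetic imaging, 5 s 1 Hz baseline · Evaluation – per-well B score of integrated baseline-normalized Fluo4 ratio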
TRPC4 PAM: TRPC4 (mouse) allosteric potentiation; HEK293 TRPC4beta/mu-opioid, DAMGO EC20, Fluo-4 Ca2+ flux; active compounds read high; B-score at 10 µM; 310,000 tested, 0.42% active; AID 2227;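 active means B-score of calcium response area above 5 SD of library B-scores, with initial fluorescence ratio within 5 SD of library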
TRPC4 agonist: TRPC4 (mouse) channel activation | AID 2237 | HEK293 TRPC4beta/mu-opioid, Fluo4 calcium fluorescence; active compounds read high | 310,000 tested, 0.49% active | Q9QUQ5 | B-score at 10 µM;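 active means B-score above 5 SD of library B-scores, and initial fluorescence ratio not above library mean plus 5 SD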;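 further: positive B-score marks a calcium rise read as TRPC4 activation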
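Assay system: HEK293 cells stably co-expressing mouse TRPC4beta and mu-opioid receptor / Timing: Fluo4 dye loading 45 min at room temperature, 110 s recording / Signal: Fluo4 calcium-sensitive dye fluorescence, kinetic, 1 Hz baseline / Read-out: integrated baseline-normalised fluorescence ratio, converted to per-well B score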
Of the large screens only hits and unclear results are named; the others gave an inactive call; ! = a repeat was not active. Most compounds without a hit are left out; they make up all but 2.3% or so of the library.

CN(C)S(=O)(=O)c1ccc(Cl)c(C(=O)Nc2ccc(S(=O)(=O)N3CCOCC3)cc2)c1	none
COC(=O)c1sc(NC(=O)c2cc(-c3ccccc3)nc3ccccc23)c(C#N)c1C	TRPC4 PAM 13
O=C(CC1C(=O)NCCN1Cc1cccc(Oc2ccccc2)c1)NCCc1ccccn1 (stereo unspecified)	TRPC4 agonist 115
CC1(C)C(=O)Nc2ccccc2N1C(=O)COC(=O)C1CCCCC1	TRPC4 PAM 10
O=C(NCc1cccc(Cl)c1)C1CCCN(c2ncnc3c2nc2n3CCCCC2)C1 (stereo unspecified)	none
COc1ccc(C2C(C#N)=C(N)N(c3sc4c(c3C#N)CCCC4)C3=C2C(=O)CC(C)(C)C3)cc1 (stereo unspecified)	TRPC4 inh -5
CCCOc1ccc(N2C(=O)CC(N3CCN(c4nc5ccccc5s4)CC3)C2=O)cc1 (stereo unspecified)	none
Cc1cc2oc(C(=O)N(Cc3cccs3)C3CCS(=O)(=O)C3)cc(=O)c2cc1Cl (stereo unspecified)	TRPC4 PAM 95
O=C1CSC(c2cccc(F)c2)N1c1c(F)cccc1F (stereo unspecified)	none
COc1ccccc1C(=O)COC(=O)CNS(=O)(=O)c1ccc(C)c(C)c1	none
O=C(COC(=O)c1nc(Cl)ccc1Cl)c1ccccc1Cl	TRPC4 PAM 137
O=C(CN1C(=O)COc2ccccc21)NC1CCCC1	none
Cc1nnc(SCC(=O)NC2CCCCCC2)n1C(C)C	none
O=C(COC(=O)Cn1cnc2ccccc2c1=O)Nc1ccccc1Sc1ccc(Cl)cc1	TRPC4 inh -5
Cc1ccc(N2CC(NC(=O)C(=O)c3c(C)[nH]c4ccccc34)CC2=O)cc1C (stereo unspecified)	none
Cc1cc(C)c(C#N)c(Nc2ccc3c(c2)OCCO3)n1	none
CN(Cc1ccccc1)CC1CCCN(CCc2ccccc2F)C1 (stereo unspecified)	none
COc1ccc(CCN(C)C(=O)C2CCCN(C3CCN(Cc4ccccc4)CC3)C2)cc1OC (stereo unspecified)	TRPC4 agonist 131
NC(=Nc1ccccc1)NC(=O)c1nc(Cl)c(N)nc1N	none
CCN(CC)CCCn1c2c(c(SCC(=O)Nc3cccc4ccccc34)nc1=O)CCC2	none
Cc1ccccc1N(C(=O)c1snc(C(N)=O)c1N)C(C(=O)NC1CCCCC1)c1ccc(O)cc1 (stereo unspecified)	none
NNC(=O)c1nc[nH]c1C(=O)Nc1ccccc1	none
CC(C)NCC(O)COCCOc1ccc(C(C)(C)C)cc1 (stereo unspecified)	TRPC4 inh -5
COc1ccc(C(C(=O)NCC2CCCO2)N(Cc2cccs2)C(=O)c2snc(C(N)=O)c2N)cc1 (stereo unspecified)	none
CC1Oc2ccccc2C=C1/C=N/Nc1ccc(C(=O)O)cc1 (stereo unspecified)	TRPC4 inh -5
CN(C)C1(CNC(=O)CC(NC(=O)c2ccccc2Cl)c2ccccc2)CCCCC1 (stereo unspecified)	TRPC4 inh -7, TRPC4 agonist 44
Cc1ccc(CN(C(=O)c2cc(=O)c3cc(Cl)c(C)cc3o2)C2CCS(=O)(=O)C2)cc1 (stereo unspecified)	TRPC4 PAM 19
Cc1cc(Nc2ncc(Cl)cc2Cl)n(-c2ccccc2C)n1	TRPC4 inh -7
CCOc1ccc(NC(=O)C2CC(=O)N(c3ccc4c(c3)OCCO4)C2)cc1OCC (stereo unspecified)	none
C=CCc1ccccc1OCC(O)CN1CCN(Cc2ccc3c(c2)OCO3)CC1 (stereo unspecified)	TRPC4 inh -7!
O=C(COc1ccc(Br)cc1CNC1CCCC1)Nc1ccccc1	TRPC4 agonist 62
C#CC[N+](C)(C)CCCCCCCCCC	none
O=C(CSCc1ccc(Br)cc1)Nc1ccccc1C(=O)N1CCOCC1	none
CNCC(C)COc1ccccc1OCc1ccccc1 (stereo unspecified)	TRPC4 inh -6

Assay outcomes from PubChem BioAssay.
